The record followed here is ChEMBL document CHEMBL4813947, “New dual ATP-competitive inhibitors of bacterial DNA gyrase and topoisomerase IV active against ESKAPE pathogens” (Eur J Med Chem, 2021).

≈ marks a conversion by molar mass, not a printed value.

Assay [1] can be described thus: Inhibition of Escherichia coli topoisomerase assessed as reduction in relaxation of supercoiled pNO1 DNA measured after 30 mins by fluorescence assay. In short, it runs like this:
(§1)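 Enzyme run per an earlier-reported procedure; IC50 fitted from seven inhibitor concentrations, mean of three independent measurements.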

A short description of assay [2]: Inhibition of Staphylococcus aureus topoisomerase assessed as reduction in relaxation of supercoiled pNO1 DNA measured after 30 mins by fluorescence assay. In short, it runs like this:
as §1

Assay [3] concerns Staphylococcus aureus. Description: Antibacterial activity against Staphylococcus aureus ATCC 29213 assessed as inhibition of bacterial growth by CLSI protocol based broth microdilution assay. The format is functional. For orientation: Dilution methods test growth across graded concentrations, often in twofold steps.
For assay [4], the system named is Staphylococcus aureus. Description: Antibacterial activity against methicillin-resistant Staphylococcus aureus ATCC 43300 assessed as inhibition of bacterial growth by CLSI protocol based broth microdilution assay. Type of assay: functional. The method, boiled down:
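Minimum inhibitory concentration by standard serial broth microdilution following CLSI guidelines. Medium was MHBII broth (22 g/L powder: beef extract, casein acid hydrolysate, starch), with MHBII agar (14 g agar per L broth). Where noted, assayed without and with efflux pump substrate phenylalanine-arginine β-naphthylamide (PAβN).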

Assay [5] deals with Enterococcus faecalis. Kind of assay: Antibacterial activity against Enterococcus faecalis ATCC 29212 assessed as inhibition of bacterial growth by CLSI protocol based broth microdilution assay. Type of assay: functional.
The subject of assay [6] is Acinetobacter baumannii. Kind of assay: Antibacterial activity against Acinetobacter baumannii ATCC 17978 assessed as inhibition of bacterial growth by CLSI protocol based broth microdilution assay. Type of assay: functional.
Assay [7] deals with Pseudomonas aeruginosa. Kind of assay: Antibacterial activity against Pseudomonas aeruginosa ATCC 27853 assessed as inhibition of bacterial growth by CLSI protocol based broth microdilution assay. The format is functional.
Assay [8] concerns Klebsiella pneumoniae. Description: Antibacterial activity against Klebsiella pneumoniae ATCC 10031 assessed as inhibition of bacterial growth by CLSI protocol based broth microdilution assay. The format is functional.
Assay [9] deals with Escherichia coli. Description: Antibacterial activity against Escherichia coli ATCC 25922 assessed as inhibition of bacterial growth by CLSI protocol based broth microdilution assay. Type of assay: functional.
Assay [10] has as its target DNA gyrase (Escherichia coli, UniProt P0AES4+P0AES6). Description: Inhibition of Escherichia coli DNA gyrase assessed as reduction in supercoiling of relaxed pNO1 DNA measured after 30 mins by fluorescence assay.
The target in assay [11] is DNA gyrase (Staphylococcus aureus, UniProt P0A0K8+P20831). Kind of assay: Inhibition of Staphylococcus aureus DNA gyrase assessed reduction in supercoiling of relaxed pNO1 DNA measured after 30 mins by fluorescence assay.
Sequence of DNA gyrase (Staphylococcus aureus, UniProt P0A0K8+P20831) (P0A0K8 whole entry): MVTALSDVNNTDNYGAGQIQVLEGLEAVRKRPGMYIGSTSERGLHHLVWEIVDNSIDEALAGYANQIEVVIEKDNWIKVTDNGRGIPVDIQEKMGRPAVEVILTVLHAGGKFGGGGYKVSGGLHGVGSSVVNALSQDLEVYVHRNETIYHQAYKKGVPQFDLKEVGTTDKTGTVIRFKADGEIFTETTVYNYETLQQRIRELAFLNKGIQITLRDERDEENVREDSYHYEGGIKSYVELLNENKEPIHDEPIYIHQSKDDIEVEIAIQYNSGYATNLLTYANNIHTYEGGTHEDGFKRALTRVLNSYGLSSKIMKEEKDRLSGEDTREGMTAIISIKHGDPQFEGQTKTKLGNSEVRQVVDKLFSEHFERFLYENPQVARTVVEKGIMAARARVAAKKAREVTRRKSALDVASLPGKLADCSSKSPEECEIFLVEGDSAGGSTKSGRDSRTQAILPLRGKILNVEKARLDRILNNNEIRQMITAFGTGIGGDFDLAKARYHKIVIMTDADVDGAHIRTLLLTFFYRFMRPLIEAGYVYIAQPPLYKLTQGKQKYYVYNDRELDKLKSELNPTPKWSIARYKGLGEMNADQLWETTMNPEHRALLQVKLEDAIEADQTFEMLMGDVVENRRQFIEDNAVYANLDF
Sequence of DNA gyrase (Staphylococcus aureus, UniProt P0A0K8+P20831) (P20831 whole entry): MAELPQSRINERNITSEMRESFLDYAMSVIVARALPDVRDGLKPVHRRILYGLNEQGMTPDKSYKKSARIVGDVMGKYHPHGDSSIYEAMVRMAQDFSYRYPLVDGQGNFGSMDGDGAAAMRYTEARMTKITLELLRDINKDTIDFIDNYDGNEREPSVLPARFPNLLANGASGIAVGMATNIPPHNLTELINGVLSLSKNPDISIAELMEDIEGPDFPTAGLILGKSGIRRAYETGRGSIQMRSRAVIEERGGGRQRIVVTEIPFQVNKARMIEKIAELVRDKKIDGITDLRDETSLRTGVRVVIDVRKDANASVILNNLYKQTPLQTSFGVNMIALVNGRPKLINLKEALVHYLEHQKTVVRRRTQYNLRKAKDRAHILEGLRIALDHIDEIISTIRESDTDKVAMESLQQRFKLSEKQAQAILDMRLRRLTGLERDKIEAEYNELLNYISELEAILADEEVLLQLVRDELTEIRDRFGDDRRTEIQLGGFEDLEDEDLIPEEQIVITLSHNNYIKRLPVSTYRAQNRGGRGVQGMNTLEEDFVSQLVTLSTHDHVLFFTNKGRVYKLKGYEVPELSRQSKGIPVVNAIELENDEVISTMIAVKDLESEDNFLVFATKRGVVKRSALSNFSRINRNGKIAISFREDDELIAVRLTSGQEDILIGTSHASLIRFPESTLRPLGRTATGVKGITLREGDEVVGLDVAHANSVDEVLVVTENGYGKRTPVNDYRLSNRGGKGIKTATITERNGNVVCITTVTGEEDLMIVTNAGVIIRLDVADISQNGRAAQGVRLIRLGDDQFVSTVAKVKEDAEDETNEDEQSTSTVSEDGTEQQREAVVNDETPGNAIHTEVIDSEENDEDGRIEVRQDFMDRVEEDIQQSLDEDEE

As usually defined, the IC50 is the concentration at which inhibition is half-maximal. What is called MIC is the least concentration at which growth counts as inhibited. For the compound `Cc1[nH]c(C(=O)Nc2nc3ccc(-c4nnn[nH]4)cc3s2)c(Cl)c1Cl`, the IC50 is 660 nM in assay [1], 270 nM in [2], less than 10 nM in [10] and 25 nM in assay [11]. In addition, the MIC is 16 µg/mL (≈ 40.6 µM) in [3]; 16 µg/mL (≈ 40.6 µM) in [4]; 1 µg/mL (≈ 2.54 µM) in assay [5]; greater than 64 µg/mL in assay [6]; greater than 64 µg/mL in assay [7]; 16 µg/mL (≈ 40.6 µM) in assay [8]. In [9], the MIC is greater than 64 µg/mL.

As to `Cc1[nH]c(C(=O)Nc2nc3ccc(C(=O)NCCC(=O)O)cc3s2)c(Cl)c1Cl`, the IC50 in assay [1] was 210 nM; in [2] it was 40 nM; in [10], less than 10 nM; in assay [11], 71 nM. Further, the MIC in assay [3] is 32 µg/mL (≈ 72.5 µM); in assay [4], 8 µg/mL (≈ 18.1 µM); in assay [5], 2 µg/mL (≈ 4.53 µM); in [6], greater than 64 µg/mL; in assay [7], greater than 64 µg/mL; in [8], 8 µg/mL (≈ 18.1 µM). In addition, in assay [9], the MIC is greater than 64 µg/mL.

Regarding `Cc1[nH]c(C(=O)Nc2nc3c(O)cc(C(=O)O)cc3s2)c(Cl)c1Cl`, the IC50 in assay [1] is 130 nM; in assay [2], 120 nM; in assay [10], less than 10 nM; in assay [11], 22 nM. Besides, the minimal inhibitory concentration (MIC) is 16 µg/mL (≈ 41.4 µM) in assay [3]; 4 µg/mL (≈ 10.4 µM) in [4]; 2 µg/mL (≈ 5.18 µM) in assay [5]; greater than 64 µg/mL in assay [6]; greater than 64 µg/mL in [7]; 4 µg/mL (≈ 10.4 µM) in [8]. For the same compound, the MIC in assay [9] is greater than 64 µg/mL.

On to `Cc1[nH]c(C(=O)Nc2nc3cc(O)c(C(=O)O)cc3s2)c(Cl)c1Cl`, for which the IC50 is 95 nM in [1], 46 nM in assay [2], less than 10 nM in assay [10] and 61 nM in [11]. In addition, the minimal inhibitory concentration (MIC) was 16 µg/mL (≈ 41.4 µM) in assay [3]; 4 µg/mL (≈ 10.4 µM) in assay [4]; 1 µg/mL (≈ 2.59 µM) in [5]; greater than 64 µg/mL in [6]; greater than 64 µg/mL in assay [7]; 8 µg/mL (≈ 20.7 µM) in assay [8]. In assay [9], the MIC is greater than 64 µg/mL.

With `CCN(C(=O)c1[nH]c(C)c(Cl)c1Cl)c1nc2ccc(C(=O)O)cc2s1`, the IC50 is greater than 1000 nM in assay [1], 230 nM in [2], less than 10 nM in assay [10] and 32 nM in assay [11]. Further, the MIC in assay [3] is 0.125 µg/mL (≈ 0.314 µM); in assay [4], 8 µg/mL (≈ 20.1 µM); in assay [5] it was 0.125 µg/mL (≈ 0.314 µM); in assay [6] it was 16 µg/mL (≈ 40.2 µM); in assay [7], greater than 64 µg/mL; in assay [8], 16 µg/mL (≈ 40.2 µM). The MIC in assay [9] was 32 µg/mL (≈ 80.3 µM).
